Experimental findings from ChEMBL document CHEMBL4680165, “β-Lactams with antiproliferative and antiapoptotic activity in breast and chemoresistant colon cancer cells” (Eur J Med Chem, 2020) are described below.

For one assay, the system named is MCF7. Kind of assay: Antiproliferative activity against human MCF7 cells assessed as reduction in cell viability after 72 hrs by alamar blue assay. It is filed as functional, cell-based. Particulars: MCF7, 72 h. The gist of the method:
(§1)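 Cells seeded at 5 x 10^3/well (MCF-7) or 1 x 10^4/well (HT-29, HEK-293T) and treated after 24 h with serial dilutions (0.001-100 µM) in 1% v/v ethanol vehicle. Alamar Blue 10% v/v added at 72 h, then 3-5 h at 37 °C in the dark; fluorescence ex 530/em 590 nm. Viability relative to vehicle; IC50 from dose-response curves; mean of three experiments in triplicate.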
In general terms: Resazurin is reduced to fluorescent resorufin, in cell work by metabolically active cells.

Assay [1] concerns HT-29. The assay can be described thus: Antiproliferative activity against human HT-29 cells assessed as reduction in cell viability after 72 hrs by alamar blue assay. It is filed as functional, cell-based. To be noted: HT-29, 72 h. The gist of the method: as §1
The nature of assay [2]: Selectivity index, ratio of IC50 for human MCF7 cells to IC50 for human HT-29 cells assessed as reduction in cell viability after 72 hrs by alamar blue assay. It is filed as functional.
For a further assay, the species on record is Bos taurus. Kind of assay: Inhibition of bovine brain tubulin polymerization at 10 uM measured at 30 sec interval for 30 mins in presence of GTP by turbidimetry-based spectrophotometric method.
In assay [3] the test system is HT-29. Kind of assay: Antiangiogenic activity in human HT29 cells assessed as reduction in IL-1alpha secretion at 5 uM after 24 hrs by ELISA. In kind it is functional, cell-based. The essentials:
(§2)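 HT-29 cells at 5 x 10^4 per well, cultured 24 h and then exposed to 5 µM compound. Conditioned medium collected on ice and stored at -80 °C. Cytokines and angiogenic, vascular-injury and chemokine factors measured by multiplex panels with overnight supernatant incubation (Angiogenesis Panel 1 and Vascular Injury Panel 2 same day). Medium undiluted except 1:4 for Vascular Injury Panel 2. Secretion normalised to lysate protein by BCA.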

Assay [4] relates to HT-29. Kind of assay: Antiangiogenic activity in human HT29 cells assessed as reduction in IL-1beta secretion at 5 uM after 24 hrs by ELISA. It is filed as functional, cell-based. The essentials: as §2
Assay [5] deals with HT-29. The assay can be described thus: Antiangiogenic activity in human HT29 cells assessed as reduction in VEGF secretion at 5 uM after 24 hrs by ELISA. In kind it is functional, cell-based. The gist of the method:
as §2
For orientation: In an ELISA, binding on a coated surface is turned into a signal by an enzyme label.

Assay [6] relates to HT-29. Kind of assay: Antiangiogenic activity in human HT-29 cells assessed as increase in IL-1RA secretion at 5 uM after 24 hrs by ELISA. It is filed as functional, cell-based. The essentials:
as §2

In assay [7] the test system is HT-29. Kind of assay: Potency index, ratio of CA-4 IC50 to test compound IC50 for human HT-29 cells. In kind it is functional.

SMILES strings stand for the structures. Activity calls are given as the source filed them. The calls are words filed in the database; no cut-off is given here.

One may read the IC50 as the concentration that gives 50% inhibition. For `COc1ccc([C@H]2[C@H](O)C(=O)N2c2cc(OC)c(OC)c(OC)c2)cc1C`, the IC50 in the assay with MCF7 came out at 5 nM; in the assay on HT-29 [1], 7 nM. Also, the “Ratio IC50” value in assay [2] amounted to 0.71; in the assay with HT-29 [7], 600. Moreover, the inhibition result in the assay listed under Bos taurus is “Active”. The result in the assay with HT-29 [3], with HT-29 [4] and in the assay with HT-29 [5] was inactive. Besides, in the assay with HT-29 [6], the outcome was Active.
